Test results as given in ChEMBL document CHEMBL2311422, “Studies on synthesis, stability, release and pharmacodynamic profile of a novel diacerein-thymol prodrug” (Bioorg Med Chem Lett, 2013).
Values belong to the compound of their own block, whether it stands above or below them. Calls of active or inactive are those of the source. The calls are words filed in the database; no cut-off is given here.

How the values were obtained:
Rattus norvegicus [1] = assay: Antiinflammatory activity in Wistar rat assessed as inhibition of FCA-induced paw edema at 6.8 mg/kg, po administered on days 13 post FCA-challenge measured up to days 28 relative to control; format: functional
Procedure, shortened: (§1)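 Male Wistar rats (200–250 g), n = 6 per group. Complete Freund's adjuvant, 0.1 ml, injected sub-plantar into left hind paw on day 1. Oral dosing as 0.25% sodium CMC suspension, days 13–28. Body weight, joint diameter (digital vernier caliper) and paw volume (plethysmometer) recorded on days 0, 3, 7, 12, 15, 19, 21 and 28. Edema inhibition = 1 − (Vt/Vc) × 100, using mean relative paw-volume change versus arthritic controls. Mean ± SEM; two-way ANOVA with Bonferroni post test.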

Rattus norvegicus [2] = assay: Antiarthritic activity against FCA-induced arthritis in Wistar rat assessed as reduction in joint diameter at 6.8 mg/kg, po administered from day 13 post FCA-challenge measured up to day 28 relative to control; format: functional, organism-based; design: dose 6.8 mg/kg; procedure, shortened: as §1
Rattus norvegicus [3] = assay: Antiarthritic activity against FCA-induced arthritis in Wistar rat assessed as increase in body weight at 6.8 mg/kg, po administered from day 13 post FCA-challenge measured after 28 days relative to control; format: functional, organism-based; design: dose 6.8 mg/kg; procedure, shortened: as §1
[4] = Chemical stability in HCl buffer up to 3 hrs at pH 1.2; format: physicochemical; details: pH 1.2, 3 h
Procedure, shortened: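 10 mg prodrug in 100 ml HCl buffer pH 1.2, held at 37 ± 1 °C with occasional stirring. 5 ml aliquots withdrawn over 0–180 min, each replaced with fresh buffer. Samples read directly by UV at 232 nm (intact prodrug) and 259 nm (released diacerein). Triplicate runs.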

[5] = Prodrug conversion in phosphate buffer assessed as diacerein released after 30 mins at pH 7.4; format: physicochemical; details: pH 7.4, 0.5 h
Procedure, shortened: (§2)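 Same procedure in phosphate buffer pH 7.4 at 37 °C, followed over 4.5 h. UV read at 230 nm (prodrug remaining) and 258 nm (diacerein released). First-order rate constants taken from plots; mean K and SD from three readings, with half-life derived from these.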

[6] = n-octanol-phosphate buffer distribution coefficient, log P of the compound at pH 7.4; format: physicochemical
Procedure, shortened: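 Shake-flask partitioning between n-octanol and phosphate buffer pH 7.4, with UV spectrophotometric quantification.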

[7] = Half life in phosphate buffer at pH 7.4; format: physicochemical; procedure, shortened: as §2
[8] = Half life in Wistar rat small intestine homogenate; format: ADME, tissue-based
Procedure, shortened: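 Small intestine from an ether-anaesthetized male Wistar rat, homogenized with its contents and diluted to half with phosphate buffer pH 7.4. Prodrug stock 0.8 ml plus homogenate 0.2 ml, 37 °C for 4.5 h. Centrifuged and filtered, then UV read at 230 nm (prodrug) and 258 nm (diacerein) against phosphate buffer blank. First-order K averaged over three readings.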

Stomach = assay: Metabolic stability in Wistar rat stomach homogenate over 4.5 hrs; format: ADME, tissue-based; details: tissue homogenate
Procedure, shortened: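 Rat stomach homogenized with its contents and diluted to half with HCl buffer pH 1.2. Prodrug stock 100 μg/ml in HCl buffer; 0.8 ml stock plus 0.2 ml homogenate incubated at 37 °C. Samples centrifuged at 10,000 rpm, 4 °C, 10 min, then filtered. UV read at 232/259 nm against HCl buffer blank; quantified from calibration curves.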

Rattus norvegicus [9] = assay: Gastrointestinal toxicity against fasted Wistar rat assessed as ulcer index at 68 mg/kg, po (reference value: 1.78 +/- 0.6); format: organism-based; design: dose 68 mg/kg, route oral; details: in vivo
Rattus norvegicus [10] = assay: Antiarthritic activity in Wistar rat assessed as inhibition of FCA-induced mononuclear cell infiltration in synovial tissue of tibio-torsal joint at 6.8 mg/kg, po administered on day 13 post FCA-challenge measured on day 28 by hematoxylin and eosin staining method relative to control; format: functional, organism-based; design: dose 6.8 mg/kg
Procedure, shortened: (§3)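 Male Wistar rats, arthritis induced by sub-plantar FCA and oral dosing on days 13–28. Animals sacrificed on day 28. Ankle joints fixed 24 h in 10% buffered formalin, decalcified in 5% formic acid, paraffin-embedded and sectioned at 5 μm. H&E-stained sections read by light microscopy for synovial hyperplasia, pannus, joint-space destruction, inflammatory cell infiltration and synovitis.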

Rattus norvegicus [11] = assay: Antiarthritic activity in Wistar rat assessed as inhibition of FCA-induced inflammatory cell infiltration in subcutaneous tissue of tibio-torsal joint at 6.8 mg/kg, po administered on day 13 post FCA-challenge measured on day 28 by hematoxylin and eosin staining method relative to control; format: functional, organism-based; design: dose 6.8 mg/kg; procedure, shortened: as §3
[12] = Chemical stability in HCl buffer over 3 hrs at pH 1.2; details: pH 1.2, 3 h
Rattus norvegicus [13] = assay: Antiinflammatory activity in Wistar rat assessed as inhibition of FCA-induced paw edema at 2.04 mg/kg, po administered on days 13 post FCA-challenge measured up to days 28 relative to control; format: functional; procedure, shortened: as §1
Rattus norvegicus [14] = assay: Antiarthritic activity against FCA-induced arthritis in Wistar rat assessed as reduction in joint diameter at 2.04 mg/kg, po administered from day 13 post FCA-challenge measured up to day 28 relative to control; format: functional, organism-based; design: dose 2.04 mg/kg; procedure, shortened: as §1
Rattus norvegicus [15] = assay: Antiarthritic activity against FCA-induced arthritis in Wistar rat assessed as increase in body weight at 2.04 mg/kg, po administered from day 13 post FCA-challenge measured after 28 days relative to control; format: functional, organism-based; design: dose 2.04 mg/kg; procedure, shortened: as §1
Rattus norvegicus [16] = assay: Gastrointestinal toxicity against fasted Wistar rat assessed as ulcer index at 20.4 mg/kg, po (reference value: 1.78 +/- 0.6); format: organism-based; design: dose 20.4 mg/kg, route oral; details: in vivo
Rattus norvegicus [17] = assay: Antiarthritic activity in Wistar rat assessed as inhibition of FCA-induced subcutaneous inflammation of tibio-torsal joint at 2.04 mg/kg, po administered on day 13 post FCA-challenge measured on day 28 by hematoxylin and eosin staining method relative to control; format: functional, organism-based; design: dose 2.04 mg/kg; procedure, shortened: as §3
Rattus norvegicus [18] = assay: Antiarthritic activity in Wistar rat assessed as inhibition of FCA-induced subcutaneous inflammation of tibio-torsal joint at 5 mg/kg, po administered on day 13 post FCA-challenge measured on day 28 by hematoxylin and eosin staining method relative to control; format: functional, organism-based; design: dose 5 mg/kg; procedure, shortened: as §3
Rattus norvegicus [19] = assay: Antiinflammatory activity in Wistar rat assessed as inhibition of FCA-induced paw edema at 5 mg/kg, po administered on days 13 post FCA-challenge measured up to days 28 relative to control; format: functional; procedure, shortened: as §1
Rattus norvegicus [20] = assay: Antiarthritic activity against FCA-induced arthritis in Wistar rat assessed as reduction in joint diameter at 5 mg/kg, po administered from day 13 post FCA-challenge measured from day 15 to day 28 relative to control; format: functional, organism-based; design: dose 5 mg/kg; procedure, shortened: as §1
Rattus norvegicus [21] = assay: Antiarthritic activity against FCA-induced arthritis in Wistar rat assessed as increase in body weight at 5 mg/kg, po administered from day 13 post FCA-challenge measured after 28 days relative to control; format: functional, organism-based; design: dose 5 mg/kg; procedure, shortened: as §1
Rattus norvegicus [22] = assay: Gastrointestinal toxicity against fasted Wistar rat assessed as ulcer index at 50 mg/kg, po (reference value: 1.78 +/- 0.6); format: organism-based; design: dose 50 mg/kg, route oral; details: in vivo

Stability [4]: Stable | Drug metabolism [5]: Active | logD [6]: 0.565 | half-life [7]: 3.22 h | half-life [8]: 2.8 h | Stability (Stomach): Stable | Stability [12]: Stable
SMILES: CC(=O)Oc1cccc2c1C(=O)c1c(OC(C)=O)cc(C(=O)Oc3cc(C)ccc3C(C)C)cc1C2=O
inhibition in vivo at 6.8 mg/kg (Rattus norvegicus [1]): 78.9% | Activity (Rattus norvegicus [2]): Active | Activity (Rattus norvegicus [3]): Active | UI (Rattus norvegicus [9]): 4.17 | inhibition (Rattus norvegicus [10]): inactive | inhibition (Rattus norvegicus [11]): Active

SMILES: Cc1ccc(C(C)C)c(O)c1 [THYMOL]
inhibition in vivo at 2.04 mg/kg (Rattus norvegicus [13]): 9.1% | Activity (Rattus norvegicus [14]): Active | Activity (Rattus norvegicus [15]): inactive | UI (Rattus norvegicus [16]): 1.98 | inhibition (Rattus norvegicus [17]): inactive

logD [6]: 0.46
SMILES: CC(=O)Oc1cccc2c1C(=O)c1c(OC(C)=O)cc(C(=O)O)cc1C2=O [DIACEREIN]
inhibition (Rattus norvegicus [18]): inactive | inhibition in vivo at 5 mg/kg (Rattus norvegicus [19]): 56.9% | Activity (Rattus norvegicus [20]): Active | Activity (Rattus norvegicus [21]): Active | UI (Rattus norvegicus [22]): 6.03
